Assay results of several laboratories.
Protocols differ between the studies behind these lines.
Target: Uncharacterized serine/threonine-protein kinase SBK3 (SBK3, Homo sapiens, UniProt P0C264)
One construct used (P0C264 1-359): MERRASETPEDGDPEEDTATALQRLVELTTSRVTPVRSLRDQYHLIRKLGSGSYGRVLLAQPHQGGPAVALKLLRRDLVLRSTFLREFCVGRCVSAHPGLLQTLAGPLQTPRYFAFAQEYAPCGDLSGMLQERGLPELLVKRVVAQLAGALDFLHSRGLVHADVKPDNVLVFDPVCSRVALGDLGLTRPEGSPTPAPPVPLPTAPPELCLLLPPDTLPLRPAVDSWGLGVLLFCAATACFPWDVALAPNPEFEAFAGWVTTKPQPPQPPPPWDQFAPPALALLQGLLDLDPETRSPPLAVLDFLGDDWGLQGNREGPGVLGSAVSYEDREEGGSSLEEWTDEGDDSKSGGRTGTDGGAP

The remaining binding of `c1cncc(-c2cccc(Nc3nccc(NC4CCCCC4)n3)c2)c1` is reported as 33% (binding, competition with immobilised ligand; 10 µM).
The remaining binding of `Nc1ncc2c(n1)-c1c([nH]c3ccc(C#CC4CC4)cc13)CCCC2` is reported as 100% (binding, competition with immobilised ligand; 1 µM).
`COc1ccc2c(c1)O[C@H](c1ccc(OC)c(OC)c1)C[C@@H]2NC(=O)C1(c2ccc3c(c2)OC(F)(F)O3)CC1` gave a remaining binding of 100% (cell-free assay, competition with immobilised ligand; 1 µM).
The remaining binding of `CNC(=O)[C@@H]1CC[C@@H](n2c(-c3ccc4cnccc4c3)nc3ccc(C(=O)NCc4cccc(C(N)=O)c4)cc32)C1` is reported as 87% (binding, competition with immobilised ligand; 1 µM).
For `O=C(c1ccc(Nc2nccc(-c3cc4ccccc4s3)n2)cc1)N1CCC(N2CCCC2)CC1`, the remaining binding was 88% (binding, competition with immobilised ligand; 1 µM).
`CCN1CCN(Cc2ccc(C(=O)Nc3ccc(C)c(Oc4ccc5c(c4)CC(=O)N5)c3)cc2C(F)(F)F)CC1` gave a remaining binding of 100% (binding, competition with immobilised ligand; 1 µM).
`Cn1nc(C(=O)NCc2ccc(C(=O)O)cc2)cc1-c1ccc2[nH]ccc2c1` has a remaining binding of 79% (cell-free assay, competition with immobilised ligand; 0.1 µM).
The remaining binding of `COc1cnc(Nc2cccc(S(N)(=O)=O)c2)nc1N1CCN(c2ccccc2)C(=O)C1` is reported as 64% (binding, competition with immobilised ligand; 1 µM).
The remaining binding of `CC(=O)C1=C(C)N(c2cccc(C(F)(F)F)c2)C(=O)N[C@@H]1c1ccc(C#N)nc1` is reported as 100% (cell-free assay, competition with immobilised ligand; 1 µM).
With `CN(C)c1nccc(-c2cnn3ncccc23)n1` the remaining binding was 100% (binding; 1 µM).
With `CCCCN(CCCC)C(=O)CN1C[C@@H](c2cc(OC)c3c(c2)OCO3)[C@H](C(=O)O)[C@H]1CC(C)(C)CCC` the remaining binding was 100% (cell-free assay, competition with immobilised ligand; 1 µM).
The remaining binding of `C[C@@H](c1ccc(-n2cnc3c(N)ncnc32)cc1)N1CCc2nn(C)c(Cc3ccccc3)c2C1=O` is reported as 99% (binding, competition with immobilised ligand; 0.1 µM).
`CN(C)C(=O)Cn1cc(-c2nc([C@@](C)(c3ccc(-c4cnc(N)nc4)cc3)C3CC3)no2)cn1` gave a remaining binding of 71% (cell-free assay, competition with immobilised ligand; 1 µM).
`N[C@H]1CCN(c2nccc(-c3cnn4ncccc34)n2)C1` has a remaining binding of 100% (binding; 1 µM).
`O=C(NCCCN1CCOCC1)c1ccc(Nc2ncc(Cl)c(-c3ccc(Cl)s3)n2)cc1` has a remaining binding of 79% (binding, competition with immobilised ligand; 1 µM).
With `CC1CCCN1c1nccc(-c2cnn3ncccc23)n1` (stereo not drawn) the remaining binding was 100% (binding; 1 µM).
For `O=C(c1ccc(Nc2ncc(Cl)c(-c3cc4ccccc4s3)n2)cc1)N1CCC(N2CCCC2)CC1`, the remaining binding was 86% (binding, competition with immobilised ligand; 1 µM).
`C[C@@H]1CCN(c2nccc(-c3cnn4ncccc34)n2)C1` gave a remaining binding of 99% (binding; 1 µM).
`CS(=O)(=O)c1cc(C2(NC(=O)c3cncc4c3cnn4-c3ccc(F)cc3)CC2)ccn1` has a remaining binding of 100% (cell-free assay, competition with immobilised ligand; 1 µM).
With `CN(CCCC(F)(F)F)c1nccc(-c2cnn3ncccc23)n1` the remaining binding was 42% (binding; 1 µM).
`O=C(Nc1c[nH]nc1C(=O)NC1CCNCC1)c1cc(F)cc(F)c1` has a remaining binding of 100% (binding, competition with immobilised ligand; 1 µM).
